Measured values: PubChem BioAssay
Active and inactive are the calls of the source. Cut-off read from the data, not from the text of the source, unless noted: active = inhibition above about 30%; inactive = the rest.

Experiments:
[1] = SK-BR-3 cell growth inhibitors, pilot screen, 24 h, human (AID 572;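 active = viability at or below 10% of carrier control in both of two separate runs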;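 note: compound exposure lasted between 18 and 24 h rather than exactly 24 h; 100% = carrier-treated control wells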); details: SK-BR-3 viability, CellTiter-Glo luminescence, at 10 µM, stronger effect = lower value
[2] = HUVEC growth inhibition – cell-based, human, primary screen (AID 575;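 active = viability at or below 30% in both replicate assays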;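 note: 100% = median of untreated cell wells with 0.1% DMSO on each plate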); details: HUVEC proliferation, CellTiter-Glo luminescence, 72 h; at 10 µM; stronger effect = lower value
How it was run: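 Assay system: Primary human umbilical vein endothelial cells | Quantity: 1250 cells per well | Medium: Supplemented EBM, 2% fetal bovine serum | Detection: CellTiter-Glo luminescence measuring cellular ATP | Read-out: % viability vs DMSO wells | Plate: Collagen-coated 384-well format | Times: 72 h exposure, 37 °C, 5% CO2, 30 min RT equilibration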

[3] = reversal of MRP1-mediated doxorubicin resistance, pilot screen, H69AR cells, doxorubicin co-treatment (AID 601;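 active = viability loss from added drug above about 55%, and viability with drug at most 40%, in both replicates, limit read from the data, passing the limit was not always enough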); details: CellTiter-Glo, 72 h, at 10 µM; for differential viability (reversal): stronger effect = higher value
[4] = 384-well plate pilot, post-Golgi transport modulator project, inhibition of yeast transport mutant growth (AID 636; in the data active = inhibition above about 31%); details: absorbance 615 nm, about 18 h, stronger effect = higher value
[5] = growth suppression of yeast trafficking mutant, preliminary HTS, modulators of trafficking downstream of Golgi apparatus project, 1536-format plate, OD 615 nm (AID 637); details: yeast transport mutant growth, absorbance 615 nm, 18 h; stronger effect = higher value
[6] = growth inhibitors of H69AR lung tumor, primary screen, human, duplicate replicates (AID 580;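 active = viability at or under a set limit in both replicates, limit being median viability minus 3 SD, cut at about 48% in these data, passing the limit was not always enough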;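 note: 100% = mean luminescence of untreated wells and 0% = no signal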); details: H69AR lung tumor cells viability, ATP luminescence, 72 h; at 10 µM; stronger effect = lower value
[7] = H69AR cells + 2 uM doxorubicin, measured here: viability with 2 uM doxorubicin, stronger effect = lower value
[8] = H69AR cells, compound alone cytotoxicity

Row | SMILES | viability [1] | viability [2] | differential viability (reversal) ([3]; H69AR cells + 2 uM doxorubicin) | viability [3, 7] [%] | viability [3, 8] [%] | inhibition [4] | inhibition [5] | viability [6]
1 | COC(=O)Nc1nc2ccc(C(=O)c3ccccc3)cc2[nH]1 | 109% (inactive) | 44.3% (inactive) | -47.3% (inactive) | 73.4 | 26.1 | 42.3% (active) | 90.2% (active) | 
2 | CC[C@]1(O)CC2CN(CCc3c([nH]c4ccccc34)[C@@](C(=O)OC)(c3cc4c(cc3OC)N(C=O)[C@H]3[C@@](O)(C(=O)OC)[C@H](OC(C)=O)[C@]5(CC)C=CCN6CC[C@]43[C@@H]65)C2)C1 (stereo partly drawn) | 104% (inactive) | 34.6% (inactive) | -27% (inactive) | 53.5 | 26.5 | -0.91% (inactive) | -3.67% (inactive) | 
3 | CCCSc1ccc2nc(NC(=O)OC)[nH]c2c1 | 95% (inactive) | 43.2% (inactive) | -28.6% (inactive) | 48.9 | 20.3 | -1.56% (inactive) | 0.17% (inactive) | 
4 | CN(C)CCCN1c2ccccc2Sc2ccc(Cl)cc21 | 71% (inactive) | 2.62% (active) | -26.7% (inactive) | 28.3 | 1.67 | -0.91% (inactive) | 7.17% (inactive) | 
5 | COc1ccc(CCN(C)CCCC(C#N)(c2ccc(OC)c(OC)c2)C(C)C)cc1OC (stereo not drawn) | 73% (inactive) | 66.8% (inactive) |  |  |  | -2.34% (inactive) | -0.5% (inactive) | 
6 | COc1ccc(C(=O)Nc2ccc(Cl)c(Cl)c2)c(OC)n1 | 93% (inactive) | 83.2% (inactive) | -7.11% (inactive) | 47.6 | 40.5 | -8.53% (inactive) | -4.36% (inactive) | 
7 | C/C=C(/C(=C/C)c1ccc(O)cc1)c1ccc(O)cc1 | 123% (inactive) | 54.9% (inactive) | -57.5% (inactive) | 85.2 | 27.6 | 0.65% (inactive) | 25% (inactive) | 
8 | O=C(CSc1nc2cc(S(=O)(=O)N3CCOCC3)ccc2o1)NC1CCCc2ccccc21 (stereo not drawn) | 61% (inactive) | 84.7% (inactive) | -4.17% (inactive) | 74.4 | 70.2 | -3.6% (inactive) | -5.82% (inactive) | 
9 | COc1ccc(CCn2c(=N)c(C(=O)NCc3ccco3)cc3c(=O)n4ccccc4nc32)cc1 | 73% (inactive) | 57.9% (inactive) | -8.4% (inactive) | 64.5 | 56.1 | -6.76% (inactive) | -8.33% (inactive) | 
10 | COc1ccccc1NC(=O)N(Cc1ccco1)Cc1cc2c(C)ccc(C)c2[nH]c1=O | 70% (inactive) | 71.1% (inactive) | -28.8% (inactive) | 50.9 | 22.1 | -2.88% (inactive) | -2.55% (inactive) | 
11 | O=C1NC2c3ccccc3C(=O)N2c2c1cnn2-c1ccccc1 (stereo not drawn) | 98% (inactive) | 80.3% (inactive) | -35.4% (inactive) | 86 | 50.6 | 0.68% (inactive) | 0.91% (inactive) | 
12 | CCOC(=O)Nc1ccc2c(c1)N(C(=O)CCN1CCOCC1)c1ccccc1S2 | 78% (inactive) | 97% (inactive) | -11.3% (inactive) | 76 | 64.7 | -5.07% (inactive) | -2.55% (inactive) | 
13 | CCCn1nc(NC(=O)c2cccs2)c2cc3cc(OC)ccc3nc21 | 102% (inactive) | 56.4% (inactive) | -18.7% (inactive) | 81.8 | 63.1 | -6.58% (inactive) | 2.58% (inactive) | 
14 | N#Cc1cc2c(nc1SCC(=O)Nc1sc3c(c1C#N)CCC3)CCCCC2 | 82% (inactive) | 79.5% (inactive) | -16.5% (inactive) | 57.4 | 40.9 | -7.84% (inactive) | -8.91% (inactive) | 
15 | CC(=O)O[C@H]1C(=O)[C@]2(C)[C@H]([C@H](OC(=O)c3ccccc3)[C@]3(O)C[C@H](OC(=O)[C@H](O)[C@@H](NC(=O)c4ccccc4)c4ccccc4)C(C)=C1C3(C)C)[C@]1(OC(C)=O)CO[C@@H]1C[C@@H]2O | 67% (inactive) | 38.8% (inactive) | -69.2% (inactive) | 81.8 | 12.6 | 0.52% (inactive) | -0.67% (inactive) | 
16 | COc1ccc(CSCCN)cc1Cl | 113% (inactive) | 105% (inactive) | -18.3% (inactive) | 57.5 | 39.2 | -7.33% (inactive) | -2% (inactive) | 
17 | COc1cc(C2Nc3cccc4cccc(c34)N2)cc(OC)c1O | 92.5% (inactive) | 57.5% (inactive) | -14.8% (inactive) | 70 | 55.2 | -0.92% (inactive) | -4.76% (inactive) | 
18 | CCCCc1oc2ccccc2c1C(=O)c1cc(I)c(OCCN(CC)CC)c(I)c1 | 91% (inactive) | 2.45% (active) | -11.1% (inactive) | 12.4 | 1.29 | 100% (active) | 100% (active) | 
19 | CN1CCN(c2ccc(Cl)cc2NC(=O)c2cccc(S(=O)(=O)N(C)C)c2)CC1 | 93% (inactive) | 71.6% (inactive) | 43.3% (inactive) | 24.6 | 67.9 | -5.47% (inactive) | 1.27% (inactive) | 
20 | CCn1c(=N)n(CC(=O)c2ccco2)c2ccccc21 | 95% (inactive) | 95.5% (inactive) | -38.3% (inactive) | 73.2 | 34.9 | -5.2% (inactive) | -4% (inactive) | 

Row | SMILES | viability [1] | viability [2] | differential viability (reversal) ([3]; H69AR cells + 2 uM doxorubicin) | viability [3, 7] [%] | viability [3, 8] [%] | inhibition [4] | inhibition [5] | viability [6]
21 | COc1ccc2cc(C(c3nnnn3C(C)(C)C)N3CCc4ccccc4C3)c(=O)[nH]c2c1 (stereo not drawn) | 81% (inactive) | 48.3% (inactive) | 26% (inactive) | 23.1 | 49.1 | -5.33% (inactive) | -2.36% (inactive) | 
22 | CCOC(=O)c1c(NC(=O)COC(=O)c2c(C)noc2C)sc2c1CCC2 | 63% (inactive) | 35.6% (inactive) | 0.845% (inactive) | 47 | 47.8 | -8.36% (inactive) | -3.87% (inactive) | 
23 | CCC(=O)Oc1ccc(C(CC)C(CC)c2ccc(OC(=O)CC)cc2)cc1 (stereo not drawn) | 112% (inactive) |  | -16.4% (inactive) | 102 | 85.8 | -5.32% (inactive) | -1.33% (inactive) | 85.8% (inactive)
24 | Cc1nnc(NCc2n[nH]c(=O)c3ccccc23)c2ccccc12 | 72% (inactive) |  | -14.8% (inactive) | 81.9 | 67.1 | -3.38% (inactive) | 1.64% (inactive) | 67.1% (inactive)
25 | Cc1cc(C)c2ccc(N)nc2c1O | 87.5% (inactive) |  | -7.52% (inactive) | 28.9 | 21.4 | -1.43% (inactive) | -1.48% (inactive) | 21.4% (active)
26 | COc1ccc(-n2cc(-c3ccccc3)c3c(N4CCN(CCO)CC4)ncnc32)cc1 | 100% (inactive) |  | 10.5% (inactive) | 45.7 | 56.2 | -6.13% (inactive) | 0.48% (inactive) | 56.2% (inactive)
27 | COc1ccc(Cl)cc1N1CCN(CCNC(=O)Nc2ccccc2C)CC1 | 85% (inactive) |  | -22.7% (inactive) | 71.4 | 48.7 | -4.93% (inactive) | 4.91% (inactive) | 
28 | COc1ccc(Cl)cc1C(=O)NCCc1ccc(S(=O)(=O)NC(=O)NC2CCCCC2)cc1 | 116% (inactive) |  | -9.18% (inactive) | 103 | 93.5 | 0.26% (inactive) | -1.33% (inactive) | 93.5% (inactive)
29 | Oc1cccc(Nc2nc(NCC3CCCO3)c3ccccc3n2)c1 (stereo not drawn) | 73% (inactive) |  | -19.3% (inactive) | 41.4 | 22.1 | -5% (inactive) | 3.17% (inactive) | 22.1% (active)
30 | O=S(=O)(c1cccc2cnccc12)N1CCCNCC1 | 140% (inactive) |  | 1.83% (inactive) | 95.5 | 97.4 | -2.08% (inactive) | 4.5% (inactive) | 97.4% (inactive)
31 | O=C(Nc1ccc2oc(Cc3ccc(Cl)cc3)nc2c1)c1cccnc1 | 103% (inactive) |  | -41.5% (inactive) | 79.4 | 37.9 | -1.73% (inactive) | -0.55% (inactive) | 37.9% (active)
32 | Cc1cccn2c(=O)c3cc(C(=O)NC4CCCC4)c(=N)n(C4CCCC4)c3nc12 | 107% (inactive) |  | 15.5% (inactive) | 12.1 | 27.6 | -8.49% (inactive) | 0.81% (inactive) | 27.6% (active)
33 | CCc1oc2ccccc2c1C(=O)c1cc(Br)c(O)c(Br)c1 | 95% (inactive) |  | -23.2% (inactive) | 102 | 79 | -0.52% (inactive) | 54.7% (active) | 79% (inactive)
34 | COc1cc2c(C#N)c(N3CCN(c4ccccc4OC)CC3)nc(N)c2c(N)n1 | 110% (inactive) |  | 4.45% (inactive) | 63.3 | 67.8 | -0.26% (inactive) | 5.9% (inactive) | 67.8% (inactive)
35 | O=C(Nc1ccc2nn(-c3ccccc3)nc2c1)c1ccc(Br)o1 | 67.5% (inactive) |  | -0.29% (inactive) | 9.78 | 9.49 | -7.43% (inactive) | -10.3% (inactive) | 9.49% (active)
36 | Clc1ccc(OCc2nnc(SCCN3CCCCC3)n2Cc2ccco2)cc1 | 90% (inactive) |  | -4.72% (inactive) | 43.3 | 38.6 | -7.33% (inactive) | -1.82% (inactive) | 
37 | N#Cc1ccccc1Cn1c(=O)n(Cc2ccc(C(=O)NCc3ccco3)cc2)c(=O)c2ccccc21 | 73% (inactive) |  | -8.33% (inactive) | 19.4 | 11 | -1.82% (inactive) | -7.21% (inactive) | 11% (active)
38 | O=C(O)c1cc(O)c2c(c1)C(=O)c1cccc(O)c1C2=O | 87% (inactive) |  | -14.5% (inactive) | 91.4 | 76.9 | -4.42% (inactive) | 1.83% (inactive) | 76.9% (inactive)
39 | Cc1ccc(Cl)cc1N1CCN(C(=O)c2cn(C)c(=O)c3c2c2ccccc2n3C)CC1 | 94% (inactive) |  | -28.7% (inactive) | 31.8 | 3.07 | -1.73% (inactive) | 4.73% (inactive) | 3.07% (active)
